Assay results published in ChEMBL document CHEMBL2086278, “Synthesis and biological evaluation of ester prodrugs of Benzafibrate as orally active hypolipidemic agents” (Eur J Med Chem, 2012).

Tests used:
[1] = Octanol-phosphate buffer partition coefficient, log P of the compound at pH 7.4 by HPLC analysis; format: physicochemical
In short: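 1-Octanol and 0.2 M phosphate buffer pH 7.4, mutually pre-saturated 24 h. Compound shaken between 5 mL of each phase for 60 min at 400 rpm, 25 °C, then centrifuged at 3500 rpm for 5 min. Each phase quantified by HPLC at 254 nm. log P = log of octanol/un-ionized aqueous concentration ratio, mean of triplicate.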

[2] = Aqueous stability of the compound in 0.2 M hydrochloric acid buffer solution at pH 1 at 40 degC after 4 hrs by HPLC analysis; format: physicochemical; details: pH 1, 4 h
In short: (§1)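 10 mg test compound in 10 mL buffer shaken at 400 rpm, 40 °C, 4 h. Buffers: 0.2 M HCl pH 1.0, 0.1 M citric acid pH 3.0, 0.1 M phosphate pH 5.2, 0.2 M phosphate pH 7.4, 0.1 M boric acid pH 9.0. Filtered 0.20 µm; filtrate analysed by HPLC at 254 nm (C-8 column, gradient) for bezafibrate formed / % hydrolysed.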

[3] = Aqueous stability of the compound in 0.1 M citric acid buffer at pH 3 at 40 degC after 4 hrs by HPLC analysis; format: physicochemical; details: pH 3, 4 h; in short: as §1
[4] = Prodrug conversion in 0.1 M phosphate buffer solution assessed as benzofibrate formation at pH 5.2 at 40 degC after 4 hrs by HPLC analysis; format: physicochemical; details: pH 5.2, 4 h; in short: as §1
Mus musculus [5] = assay: Hypolipidemic activity in Swiss albino mouse assessed as reduction in plasma triglyceride level at 50 mg/kg, po for 8 days measured on day 9 by spectrophotometry relative to control; format: functional; parameters: scale not given: the % may be the effect or the level left
In short: (§2)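 Male Swiss albino mice, 21–30 g, chow fed, acclimatised 1 week; n = 10/group. Oral gavage 50 mg/kg/day for 8 days, suspended in Tween-80 5 µL/mL in 0.5% CMC (10 mL/kg); vehicle controls. Fasted 12 h; day 9 blood taken 1 h post-dose under mild ether. Plasma (4000 rpm, 10 min) TG/TC by spectrophotometric kit; % fall vs control; mean ± SE, ANOVA with Dunnett's.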

Mus musculus [6] = assay: Hypolipidemic activity in Swiss albino mouse assessed as reduction in plasma total cholesterol level at 50 mg/kg, po for 8 days measured on day 9 by spectrophotometry relative to control; format: functional; parameters: scale not given: the % may be the effect or the level left; in short: as §2
[7] = Prodrug conversion in 0.2 M phosphate buffer solution assessed as benzofibrate formation at pH 7.4 at 40 degC after 4 hrs by HPLC analysis; details: pH 7.4, 4 h
[8] = Prodrug conversion in 0.1 M boric acid buffer solution assessed as benzofibrate formation at pH 9.0 at 40 degC after 4 hrs by HPLC analysis; details: pH 9, 4 h
Mus musculus [9] = assay: Hypolipidemic activity in Swiss albino mouse assessed as reduction in plasma total cholesterol level at 100 mg/kg, po for 8 days measured on day 9 by spectrophotometry relative to control; format: functional; parameters: scale not given: the % may be the effect or the level left
In short: (§3)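 Dose-response in male Swiss albino mice (21–30 g, chow fed): oral dosing at 10, 30 or 100 mg/kg/day, vehicle Tween-80 in 0.5% CMC. Plasma triglyceride and total cholesterol measured spectrophotometrically with a commercial kit; % fall relative to untreated control.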

Mus musculus [10] = assay: Hypolipidemic activity in Swiss albino mouse assessed as reduction in plasma triglyceride level at 10 mg/kg, po for 8 days measured on day 9 by spectrophotometry relative to control; format: functional; parameters: scale not given: the % may be the effect or the level left; in short: as §3
Mus musculus [11] = assay: Hypolipidemic activity in Swiss albino mouse assessed as reduction in plasma triglyceride level at 30 mg/kg, po for 8 days measured on day 9 by spectrophotometry relative to control; format: functional; parameters: scale not given: the % may be the effect or the level left; in short: as §3
Mus musculus [12] = assay: Hypolipidemic activity in Swiss albino mouse assessed as reduction in plasma triglyceride level at 100 mg/kg, po for 8 days measured on day 9 by spectrophotometry relative to control; format: functional; parameters: scale not given: the % may be the effect or the level left; in short: as §3
Mus musculus [13] = assay: Hypolipidemic activity in Swiss albino mouse assessed as reduction in plasma total cholesterol level at 10 mg/kg, po for 8 days measured on day 9 by spectrophotometry relative to control; format: functional; parameters: scale not given: the % may be the effect or the level left; in short: as §3
Mus musculus [14] = assay: Hypolipidemic activity in Swiss albino mouse assessed as reduction in plasma total cholesterol level at 30 mg/kg, po for 8 days measured on day 9 by spectrophotometry relative to control; format: functional; parameters: scale not given: the % may be the effect or the level left; in short: as §3

Row | logD [1] | Stability [2] | Stability [3] | Drug metabolism [4] | Drug metabolism [7] | Drug metabolism [8] | SMILES | Activity (Mus musculus [5]) | Activity (Mus musculus [6]) | Activity (Mus musculus [9]) | Activity (Mus musculus [10]) | Activity (Mus musculus [11]) | Activity (Mus musculus [12]) | Activity (Mus musculus [13]) | Activity (Mus musculus [14])
1 | 5.1 | Stable | Stable | 6.3 µg/mL | 6.2 µg/mL | 8.8 µg/mL | CC(C)(Oc1ccc(CCNC(=O)c2ccc(Cl)cc2)cc1)C(=O)OCCN1CCOCC1 | 11.8% | 3% |  |  |  |  |  | 
2 |  |  |  |  |  |  | CC(C)OC(=O)OC(C)OC(=O)C(C)(C)Oc1ccc(CCNC(=O)c2ccc(Cl)cc2)cc1 (stereo not drawn) | 3.9% | -5.6% |  |  |  |  |  | 
3 | 3.8 | Stable | Stable | 0.7 µg/mL | 1.8 µg/mL | 2.5 µg/mL | CC(=O)OCCOC(=O)C(C)(C)Oc1ccc(CCNC(=O)c2ccc(Cl)cc2)cc1 | 9.6% | 2.4% |  |  |  |  |  | 
4 | 3.1 | Stable | Stable | 0.2 µg/mL | 0.5 µg/mL | 2.6 µg/mL | Cc1oc(=O)oc1COC(=O)C(C)(C)Oc1ccc(CCNC(=O)c2ccc(Cl)cc2)cc1 | 30.2% | 13% | 4% | 3.51% | 27.1% | 22.3% | 4.9% | 2%
5 |  |  |  |  |  |  | CC(C)OC(=O)OCOC(=O)C(C)(C)Oc1ccc(CCNC(=O)c2ccc(Cl)cc2)cc1 | 3% | 3% |  |  |  |  |  | 
6 | 5.1 | Stable | Stable | 1.7 µg/mL | 2.2 µg/mL | 0.8 µg/mL | CC(C)(C)C(=O)OCOC(=O)C(C)(C)Oc1ccc(CCNC(=O)c2ccc(Cl)cc2)cc1 | 18.8% | 3.4% |  |  |  |  |  | 
7 | 1.5 |  |  |  |  |  | CC(C)(Oc1ccc(CCNC(=O)c2ccc(Cl)cc2)cc1)C(=O)O [BEZAFIBRATE] | 11.4% | 10.4% |  |  |  |  |  | 
8 | 4.5 | Stable | Stable | 0.2 µg/mL | 0.9 µg/mL | 6.6 µg/mL | CC(=O)OC(C)OC(=O)C(C)(C)Oc1ccc(CCNC(=O)c2ccc(Cl)cc2)cc1 (stereo not drawn) | 17.2% | 4.3% |  |  |  |  |  | 
